Measured values reported in ChEMBL document CHEMBL4610079, “Anti-inflammatory Flavanones and Flavones from Tephrosia linearis” (2020).

Experiments:
Format in all cases: functional
PBMC [1] = experiment: Antiinflammatory activity in LPS-induced human PBMC cells assessed as IL-6 release at 100 uM after 24 hrs by luminex based bead assay relative to control
Procedure, shortened: (§1)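 Pooled cryopreserved human PBMCs from three donors were thawed and resuspended in RPMI 1640 with 10% FBS, at 100 000 cells/well. Each test item was given at 100 μM from a 20 mM DMSO stock, with 0.5% final DMSO. It was co-incubated with 10 μg/mL LPS for 24 h at 37 °C and 5% CO2. Supernatant was read by MagPix cytokine bead array, expressed as % of LPS control, n = 1.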

PBMC [2] = experiment: Antiinflammatory activity in LPS-induced human PBMC cells assessed as IL-2 release at 100 uM after 24 hrs by luminex based bead assay relative to control; procedure, shortened: as §1
PBMC [3] = experiment: Antiinflammatory activity in LPS-induced human PBMC cells assessed as TNFalpha release at 100 uM after 24 hrs by luminex based bead assay relative to control; procedure, shortened: as §1
PBMC [4] = experiment: Antiinflammatory activity in LPS-induced human PBMC cells assessed as GM-CSF release at 100 uM after 24 hrs by luminex based bead assay relative to control; procedure, shortened: as §1
PBMC [5] = experiment: Antiinflammatory activity in LPS-induced human PBMC cells assessed as IL-1beta release at 100 uM after 24 hrs by luminex based bead assay relative to control; procedure, shortened: as §1

Compound | Activity (PBMC [1]) [%] | Activity (PBMC [2]) [%] | Activity (PBMC [3]) [%] | Activity (PBMC [4]) [%] | Activity (PBMC [5]) [%]
C=C(C)C(O)Cc1c(OC)cc2c(c1O)C(=O)C[C@@H](c1ccc(O)cc1)O2 (stereo not given in full) | 25.79 | 17.72 | 4.03 | 32.47 | 53.77
CC(=O)OCC1(C)C=Cc2c(cc(O)c3c2O[C@H](c2ccccc2)CC3=O)O1 (stereo not given in full) | 43.39 | 17.72 | 2.66 | 40.97 | 157.09
O=c1cc(-c2ccc(O)c(O)c2)oc2cc(O)cc(O)c12 [LUTEOLIN] | 0.04 | 57.6 | 0.17 | 8.63 | 0.67
COc1cc(-c2cc(=O)c3ccc(O)cc3o2)ccc1O | 100 | 57.64 | 3.64 | 92.58 | 109.22
CC(C)=CCc1c(O)cc2oc(-c3ccc(O)cc3)cc(=O)c2c1O | 24.72 | 17.72 | 5.01 | 48.79 | 40.83
COc1c(O)cc2oc(-c3ccc(O)c(O)c3)c(O[C@@H]3O[C@@H](C)[C@H](O)[C@@H](O)[C@H]3O)c(=O)c2c1O | 0.64 | 57.6 | 0.54 | 8.63 | 4.81
COc1cc2oc(-c3ccc(O)c(O)c3)c(O[C@@H]3O[C@@H](C)[C@H](O)[C@@H](O)[C@H]3O)c(=O)c2c(O)c1OC | 24.94 | 17.72 | 3.83 | 48.79 | 148.44
COc1c2c(c(/C=C\C(C)(C)O)c3oc(-c4ccccc4)cc(=O)c13)OC(C)(C)C=C2 | 0 | 57.6 | 0.17 | 8.63 | 1.18
C=C(C)/C=C/c1c2c(c(O)c3c(=O)cc(-c4ccccc4)oc13)C=CC(C)(C)O2 | 622.32 | 17.72 | 1.89 | 78.39 | 169.84
COc1c2c(c(/C=C/C(C)(C)OC)c3oc(-c4ccccc4)cc(=O)c13)OC(C)(C)C=C2 | 10.89 | 57.6 | 0.92 | 17.39 | 68.27
CC1(C)C=Cc2c(cc(O)c3c(=O)cc(-c4ccc(O)cc4)oc23)O1 [ATALANTOFLAVONE] | 7.23 | 57.64 | 1.12 | 4.87 | 48.35
COc1cc([C@@H]2CC(=O)c3cc(OC)c(O)cc3O2)ccc1O | 100 | 57.6 | 12.55 | 35.76 | 220.43
C=C(C)C(O)Cc1c(O)cc2oc(-c3ccc(O)cc3)cc(=O)c2c1O (stereo not given) | 238.54 | 57.64 | 5.2 | 38.92 | 103.28
CC(C)Cc1ccc(C(C)C(=O)O)cc1 (stereo not given) [IBUPROFEN] | 46.46 | 80.33 | 12.23 | 47.76 | 199.29
C=C(C)/C=C/c1c2c(c(OC)c3c(=O)cc(-c4ccccc4)oc13)C=CC(C)(C)O2 | 97.43 | 57.6 | 3.15 | 83.73 | 75.85
COc1cc(O)c2c(=O)cc(-c3ccc(O)c(OC)c3)oc2c1 [VELUTIN] | 0.09 | 57.6 | 0.92 | 8.63 | 0.8
O=c1cc(-c2ccc(O)cc2)oc2cc(O)cc(O)c12 [APIGENIN] | 48.33 | 57.6 | 4.22 | 32.47 | 105.17
COc1cc(-c2cc(=O)c3cc(OC)c(O)cc3o2)ccc1O | 43.11 | 17.72 | 4.03 | 17.39 | 170.51
COc1cc2c(c(O)c1CC=C(C)C)C(=O)C[C@@H](c1ccc(O)cc1)O2 | 19.57 | 57.64 | 6.38 | 46.89 | 102.34
